Runt-CBFb FRET: inhibitors of RUNX1 Runt–CBFb binding, primary screen, biochemical, FRET, Cerulean-Runt, Venus-CBFb, uHTS | Runt-related transcription factor 1 (Homo sapiens) + Core-binding factor subunit beta … | Cerulean-Runt/Venus-CBFb FRET ratio 530/480, 1 h | inhibition, % at 20 µM | 220,000 tested, 0.46% active;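 active = inhibition over about 50% at 20 µM in the single-dose screen, limit read from the data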;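 note: 0% = DMSO wells and 100% = excess unlabeled CBFb competitor control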
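Assay system: Cerulean-Runt domain fusion protein, energy donor; Signal: fluorescence energy transfer, 422 nm excitation, 530/480 nm emission; Timing: 1 h compound exposure, room temperature; Control set: unlabeled CBFb; Medium: Tris buffer pH 7.5 with salts and BSA; Compound: single test concentration of 20 µM, 1% DMSO final; Probe or stimulus: Venus-CBFb 100 nM.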
EBV gp42 block: Epstein-Barr virus gp42 inhibitors, primary screen, biochemical, uHTS, fluorescence polarization; Glycoprotein 42 (Epstein-Barr virus (strain AG876)), Q1HVG2; Fluorescence polarization binding assay, mP read-out; inhibition, % (tested at 21.74 µM); 220,000 tested, 0.42% active; AID 1085, 2008
Target sequence (Q1HVG2 whole entry, looked up): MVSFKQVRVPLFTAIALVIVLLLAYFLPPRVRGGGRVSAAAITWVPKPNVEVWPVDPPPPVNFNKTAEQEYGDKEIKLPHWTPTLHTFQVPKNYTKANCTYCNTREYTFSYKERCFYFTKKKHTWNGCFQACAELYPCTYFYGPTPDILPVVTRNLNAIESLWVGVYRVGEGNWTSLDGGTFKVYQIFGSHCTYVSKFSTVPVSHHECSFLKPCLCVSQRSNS
PKD1 kinase inh: inhibitors of human PKD1 kinase, biochemical, fluorescence polarization; Serine/threonine-protein kinase D1 (Homo sapiens), Q15139; PKD1 kinase fluorescence polarization assay; inhibition, % (test concentration not listed); 200,000 tested, 0.056% active; AID 797, 2007
MEX-5 binding: MEX-5 zinc finger RNA-binding disruptors – biochemical, C. elegans, fluorescence polarization, MLPCN library, primary screen | Zinc finger protein mex-5 (Caenorhabditis elegans), Q9XUB2 | activity score (negative = inhibition of binding), % at 10 µM | 300,000 tested, 0.38% active | MEX-5/FITC-TCR2 RNA binding; active compounds read low;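 active = inhibition past about -25% in most replicates, and total fluorescence under double the plate's negative control median, limit read from the data; inconclusive = replicates evenly split on the limit, or fluorescence at least double controls; inactive = too little inhibition in most replicates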;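 note: 0% = DMSO and -100% = 5 µM competing unlabeled TCR2 RNA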
Target sequence (Q9XUB2 whole entry, looked up): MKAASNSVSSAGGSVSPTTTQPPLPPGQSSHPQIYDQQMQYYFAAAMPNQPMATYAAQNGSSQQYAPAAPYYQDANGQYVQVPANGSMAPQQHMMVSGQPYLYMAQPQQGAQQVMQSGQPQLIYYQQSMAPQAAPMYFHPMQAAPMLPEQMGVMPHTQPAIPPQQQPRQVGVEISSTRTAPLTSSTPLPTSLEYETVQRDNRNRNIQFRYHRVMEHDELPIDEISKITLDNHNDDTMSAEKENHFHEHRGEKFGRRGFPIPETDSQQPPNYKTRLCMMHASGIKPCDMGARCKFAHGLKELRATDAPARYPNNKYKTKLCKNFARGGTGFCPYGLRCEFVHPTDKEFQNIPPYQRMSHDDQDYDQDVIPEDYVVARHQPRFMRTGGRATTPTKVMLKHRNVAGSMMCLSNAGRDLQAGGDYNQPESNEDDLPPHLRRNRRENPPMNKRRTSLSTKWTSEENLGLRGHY
Runt-SMMHC FRET: inhibitors of RUNX1 Runt–CBFb-SMMHC binding, primary screen, biochemical, FRET, Cerulean-Runt, Venus-CBFb-SMMHC, uHTS. Runt-related transcription factor 1 (Homo sapiens) + Core-binding factor subunit beta …. Cerulean-Runt/Venus-CBFb-SMMHC FRET ratio 530/480, 1 h. inhibition, % at 20 µM. 220,000 tested, 0.74% active;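 active = mean inhibition across duplicate retests at 20 µM reaching about 50%, limit read from the data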;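 note: 0% = DMSO wells and 100% = wells with excess untagged CBFb-SMMHC; inhibitors lower the FRET ratio by blocking Runt binding to CBFb-SMMHC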
RanGTP-Imp inh: inhibitors of RanGTP-importin-beta interaction, primary screen, biochemical, FRET, CFP-Ran, YFP-importin-beta, homogeneous; cell-free CFP-Ran/YFP-importin-beta FRET ratio; inhibition, % (test concentration not listed); 300,000 tested, 1.1% active; AID 2216, 2009;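 active = more than half of the replicate wells show a fall in the fluorescence ratio signal beyond about 16%, limit read from the data, passing the limit was not always enough; inconclusive = exactly half of the replicate wells pass the set limit; inactive = fewer than half of replicates pass the limit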;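 note: 0% = DMSO wells and 100% = Ran loaded with GDP instead of GTP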
Starred values were filed as active, the others as inactive; ? = inconclusive; . = no result shown. Compounds with a hit are over-represented: about 2% of the library has one in this group of screens. Cut-off read from the data, not from the text of the source, unless noted: active = inhibition above about 50%; inactive = the rest.

SMILES	Runt-CBFb FRET	EBV gp42 block	PKD1 kinase inh	MEX-5 binding	Runt-SMMHC FRET	RanGTP-Imp inh
COC(=O)C1=C(C)NC2=C(C(=O)C(C(=O)OC)C(c3ccc(OC)cc3)C2)C1c1ccccn1 (stereo not drawn)	35.3	-8.9	-4.4	-4.9	69.7*	11.8
Cc1ccc2cc(/C=C3\N=C(c4ccccc4)OC3=O)c(N3CCOCC3)nc2c1	-0.2	157.5*	5.4	-33.8*	-51.1	1.9
N#CC1=C(N)C(C#N)(C#N)C(c2cccnc2)C2CN(C(=O)OCc3ccccc3)CC=C12 (stereo not drawn)	7.8	-6.2	1.5	-6.5	10.2	7.3
Cc1ccc2nc(-c3ccc(O)c(O)c3)cn2c1	.	.	.	-48.3*	.	?
CCCCC1CCC(C(=O)NCc2ccc3c(c2)OCO3)CC1 (stereo not drawn)	1.3	-17.5	-4.7	2.7	-1.0	91.6*
Cc1cccc(N=Nc2c(O)[nH]c3ccc(Br)cc23)c1	.	.	.	-32.6*	.	-10.2
CC(C)c1ccc(OCc2ccc(C(=O)N3CCCC3)o2)cc1	.	.	.	-0.1	.	0.2
CCn1c(C)cc(C=C2C(=O)c3ccccc3C2=O)c1C	0.0	107.3*	1.3	-7.7	-11.3	-5.7
COc1ccc(-c2ccc(-c3noc(-c4ccccc4)n3)c(OC)n2)cc1	5.6	-18.8	-7.0	-5.8	20.6	29.8*
CC(C)(C)NC(=O)NCC1CCCC1NC(=O)NC(C)(C)C (stereo not drawn)	2.7	-15.1	.	-1.5	-0.9	2.0
Oc1c(C=NCc2ccncc2)sc2ccccc12	42.5	-20.5	-1.8	3.9	65.9*	12.6
CCOc1cc(/C=C(\C#N)C(=O)Nc2cccc(C(=O)O)c2)ccc1OCc1ccccc1Cl	.	.	.	-0.2	.	78.1*
Cc1cc(C=C2C(=O)c3ccccc3C2=O)c(C)n1C	-0.4	38.6	9.7	-2.8	-7.8	4.1
Cc1onc(-c2ccccc2Cl)c1C(=O)Nc1sc2c(c1C#N)CCC2	4.5	12.6	8.6	1.5	8.4	45.4*
CCN(C(=O)c1cccc(S(=O)(=O)N(C)C)c1)C12CC3CC(CC(C3)C1)C2	.	.	.	-0.2	.	0.4
O=C1C2=C(SCCS2)C(=O)N1CCCO	-10.1	117.3*	-6.9	-21.9	-34.1	-12.5
CC(=O)N1CCc2c(sc(NC(=O)Cc3ccccc3)c2C#N)C1	.	.	.	-1.3	.	-2.5
CN1CC=C2C(C#N)=C(N)C(C#N)(C#N)[C@H](c3ccoc3)[C@H]2C1	39.3	61.6*	5.3	-66.0*	59.0*	51.5*
CCOC(=O)C1(Cc2cccc(OC)c2)CCN(Cc2cccnc2)CC1	.	1.0	0.4	2.1	.	55.5*
Cc1ccc(S(=O)(=O)/C(C#N)=C/c2c[nH]c3ccccc23)cc1	12.5	-10.4	6.3	-3.2	33.8	?
CCCCOc1ccc(CCC(=O)N/N=C/c2ccco2)cc1	-1.7	-1.3	.	-1.3	-0.5	-0.1
Cc1ccc2nc3c(cc(C(=O)NCCc4ccccc4)c(=N)n3CCN3CCOCC3)c(=O)n2c1	.	.	.	-1.3	.	158.8*
O=C(O)CCC(=O)Nc1ccc(Br)c(Cl)c1	99.5*	11.2	-1.2	-1.4	2.8	-2.5
O=C(N/N=C/c1ccc(-c2ccccc2C(=O)O)o1)c1cccs1	5.6	4.6	10.4	-11.1	-4.5	-3.8
N#C/C(=C\c1ccccc1)C(=O)Nc1ccccn1	.	.	.	2.8	.	49.3*
SMILES	Runt-CBFb FRET	EBV gp42 block	PKD1 kinase inh	MEX-5 binding	Runt-SMMHC FRET	RanGTP-Imp inh
NC(=O)CSc1ccc(-c2ccc(F)cc2)nn1	1.1	-4.6	-5.3	3.9	4.2	2.0
Cn1c2c(c(=O)n(C)c1=O)NC1(N2)C(=O)Nc2ccccc21 (stereo not drawn)	1.1	-7.5	.	-17.8	-7.4	36.8*
CCN(CC)c1ccc(C=C2C(=O)OC(c3ccccc3)OC2=O)cc1 (stereo not drawn)	.	90.8*	6.5	1.6	3.4	-0.7
CC1=C(C#N)C(=O)OC(C)(C)C1	31.5	14.7	-6.1	-47.0*	77.8*	71.6*
CCc1ccc(NC(=O)CSc2nc(=O)n(CCN(C)C)c3c2CCCC3)cc1	.	.	.	1.5	.	2.1
CCn1nc(NC(=O)c2cccnc2)c2cc3ccccc3nc21	5.4	-30.8	-1.9	0.1	8.5	18.7*
CCOC(=O)C1CCC(CNCc2ccccc2C)CC1 (stereo not drawn)	1.6	-11.1	-7.2	1.3	-2.0	0.3
CCOC(=O)CC(=O)CSc1nc(C)cc(C)c1C#N	5.3	-2.0	-3.4	0.1	7.4	?
CC1CCCCN1C(=O)CSc1nnc(-c2cccnc2)o1 (stereo not drawn)	.	.	.	-1.5	.	0.8
Fc1ccccc1-c1nc(NCCCN2CCOCC2)c2ccccc2n1	-2.6	47.7	-13.4	-1.6	2.3	1.9
CCC(=O)OC1(C)C(=O)C=C2C=C(CCCC(=O)OC)OC=C2C1=O (stereo not drawn)	.	.	.	-31.1*	.	-7.0
Cc1cc(C)c2c(N)c(C(=O)NNC(=O)c3ccccc3)sc2n1	1.6	-22.3	1.4	-7.1	1.9	11.1
CCC(=O)c1ccc(OC(=O)N2CCOCC2)cc1	.	.	.	0.4	.	-1.9
CCOC(=O)C1(Cc2cccc(OC)c2)CCN(Cc2cccc(OC)c2OC)CC1	0.4	0.6	5.9	0.6	2.7	12.3
C=CCN1C(=O)/C(=C/c2ccc(N(C)C)cc2)S/C1=N\c1nnc(CC)s1	-43.4	52.9*	-8.9	-10.2	-131.6	-20.2
Cc1ccc2nc(NC(=O)CC3Oc4ccccc4NC3=O)sc2c1 (stereo not drawn)	-0.1	2.1	.	-0.4	4.5	1.2
O=c1oc2c(O)c(O)cc3c(=O)oc4c(O)c(O)cc1c4c23	36.1	86.5*	12.1	.	46.2	.
Cc1ccccc1OCC(=O)Nc1nc2ccccc2[nH]1	1.9	-3.1	8.1	-2.4	0.8	0.1
CC(C)OC(=O)CSc1nc2c(cc1C#N)CCCCC2	-2.8	-3.7	-2.6	3.2	-1.8	2.7
O=[N+]([O-])c1ccc(/C=N\NS(=O)(=O)c2ccc(F)cc2)o1	.	.	.	-3.1	.	?

Source: PubChem (several laboratories)
